Key:
Assay type in all cases: ADME, organism-based
[1] = Clearance in human whole blood at 100 uCi, iv by liquid scintillation counting; conditions: in vivo
In short: (§1)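 Nine healthy men, single i.v. infusion of [14C]drug (planned 100 mg/100 μCi, mean delivered 95 μCi) over 100 min. Heparinized blood sampled from 0 to 18 h, then daily through day 10, plus follow-up. Total radioactivity in plasma and whole blood by liquid scintillation counting, reported as mg equivalents. Noncompartmental analysis; values are means (%CV).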

[2] = tested on: Plasma; assay: Clearance in human plasma at 100 uCi, iv by liquid scintillation counting; conditions: in vivo; in short: as §1
[3] = Drug level in bile-duct cannulated Sprague-Dawley rat assessed as radioactive drug recovery in bile at 5 mg/kg, iv after 168 hrs by liquid scintillation counting; set-up: dose 5 mg/kg, route intravenous; conditions: in vivo
In short: (§2)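 Male Sprague-Dawley rats, single i.v. bolus of [14C]drug. Five bile duct-cannulated rats: bile collected at 0-4, 4-8 and 8-24 h, then every 24 h to 168 h. Three noncannulated rats were killed at 168 h. Urine and feces collected over set intervals; carcass and cage washings taken at sacrifice. Liquid scintillation counting, expressed as percent of dose.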

[4] = tested on: Plasma; assay: Half life in Sprague-Dawley rat plasma at 5 mg/kg, iv by liquid scintillation counting; set-up: dose 5 mg/kg, route intravenous; conditions: in vivo
In short: (§3)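 Male Sprague-Dawley rats, single i.v. bolus of [14C]drug. Blood by cardiac puncture from three noncannulated rats killed at each time from 0.25 to 168 h; plasma separated from an aliquot. Radioactivity by liquid scintillation counting. Parameters come from a composite profile of mean values, taking 1 g as equal to 1 ml.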

[5] = Drug level in bile-duct cannulated Sprague-Dawley rat assessed as radioactive drug recovery in carcass at 5 mg/kg, iv after 168 hrs by liquid scintillation counting; set-up: dose 5 mg/kg, route intravenous; conditions: in vivo; in short: as §2
[6] = tested on: Plasma; assay: Volume of distribution at steady state in Sprague-Dawley rat plasma at 5 mg/kg, iv by liquid scintillation counting; set-up: dose 5 mg/kg, route intravenous; conditions: in vivo; in short: as §3
[7] = Mean residence time in human whole blood at 100 uCi, iv by liquid scintillation counting; conditions: in vivo; in short: as §1
[8] = Drug level in bile-duct cannulated Sprague-Dawley rat assessed as radioactive drug recovery in feces at 5 mg/kg, iv after 168 hrs by liquid scintillation counting; set-up: dose 5 mg/kg, route intravenous; conditions: in vivo; in short: as §2
[9] = Drug level in human assessed as radioactive drug recovery in urine at 100 uCi, iv after 216 hrs by liquid scintillation counting; conditions: in vivo
In short: (§4)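 Nine healthy men given a single i.v. infusion of [14C]drug. Urine collected predose, at 0-2, 2-4, 4-8 and 8-24 h, then every 24 h to day 10. Feces collected predose and every 24 h to day 10. Radioactivity measured by liquid scintillation counting and totalled as cumulative percent of dose through 216 h.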

[10] = tested on: Plasma; assay: Volume of distribution at steady state in human plasma at 100 uCi, iv by liquid scintillation counting; conditions: in vivo
In short: (§5)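 Healthy adult men (n = 9), single i.v. infusion of [14C]drug over 100 min at 1 mg/min. 100 mg/100 μCi was planned; the mean actually given was 88.3 mg and 95 μCi. Heparinized samples drawn from 0 h through day 10 and at follow-up. Total radioactivity in plasma or whole blood counted by liquid scintillation and expressed as mg equivalents. Noncompartmental analysis, given as mean (%CV).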

[11] = Drug level in noncannulated Sprague-Dawley rat assessed as radioactive drug recovery in feces at 5 mg/kg, iv after 168 hrs by liquid scintillation counting; set-up: dose 5 mg/kg, route intravenous; conditions: in vivo; in short: as §2
[12] = tested on: Plasma; assay: Cmax in human plasma at 100 uCi, iv by liquid scintillation counting; set-up: route intravenous; conditions: in vivo; in short: as §1
[13] = tested on: Plasma; assay: Tmax in Sprague-Dawley rat plasma at 5 mg/kg, iv by liquid scintillation counting; set-up: dose 5 mg/kg, route intravenous; conditions: in vivo; in short: as §3
[14] = Drug level in human assessed as radioactive drug recovery in feces at 100 uCi, iv after 216 hrs by liquid scintillation counting; conditions: in vivo; in short: as §4
[15] = Volume of distribution at steady state in human whole blood at 100 uCi, iv by liquid scintillation counting; conditions: in vivo; in short: as §5
[16] = Tmax in human whole blood at 100 uCi, iv by liquid scintillation counting; conditions: in vivo; in short: as §1
[17] = Half life in Sprague-Dawley rat whole blood at 5 mg/kg, iv by liquid scintillation counting; set-up: dose 5 mg/kg, route intravenous; conditions: in vivo; in short: as §3
[18] = Cmax in Sprague-Dawley rat whole blood at 5 mg/kg, iv by liquid scintillation counting; set-up: dose 5 mg/kg, route intravenous; conditions: in vivo; in short: as §3
[19] = tested on: Plasma; assay: Tmax in human plasma at 100 uCi, iv by liquid scintillation counting; conditions: in vivo; in short: as §1
[20] = Drug level in noncannulated Sprague-Dawley rat assessed as radioactive drug recovery in carcass at 5 mg/kg, iv after 168 hrs by liquid scintillation counting; set-up: dose 5 mg/kg, route intravenous; conditions: in vivo; in short: as §2
[21] = Half life in human whole blood at 100 uCi, iv by liquid scintillation counting; in short: as §1
[22] = tested on: Plasma; assay: Cmax in Sprague-Dawley rat plasma at 5 mg/kg, iv by liquid scintillation counting; set-up: dose 5 mg/kg, route intravenous; conditions: in vivo; in short: as §3
[23] = Volume of distribution at steady state in Sprague-Dawley rat whole blood at 5 mg/kg, iv by liquid scintillation counting; set-up: dose 5 mg/kg, route intravenous; conditions: in vivo
In short: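 Male Sprague-Dawley rats, single i.v. bolus of [14C]drug, 5 mg/kg. Blood by cardiac puncture from three non-cannulated rats killed at each time from 0.25 to 168 h. Radioactivity counted by liquid scintillation. Noncompartmental parameters taken from a composite profile of mean values per time point, assuming 1 g blood equals 1 ml.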

[24] = Tmax in Sprague-Dawley rat whole blood at 5 mg/kg, iv by liquid scintillation counting; set-up: dose 5 mg/kg, route intravenous; conditions: in vivo; in short: as §3
[25] = Cmax in human whole blood at 100 uCi, iv by liquid scintillation counting; set-up: route intravenous; conditions: in vivo; in short: as §1
[26] = tested on: Plasma; assay: Half life in human plasma at 100 uCi, iv by liquid scintillation counting; in short: as §1
[27] = Drug level in human assessed as radioactive drug recovery in feces at 100 uCi, iv within 216 hrs by liquid scintillation counting; conditions: in vivo; in short: as §4
[28] = tested on: Plasma; assay: Mean residence time in human plasma at 100 uCi, iv by liquid scintillation counting; conditions: in vivo; in short: as §1

CCCCCOc1ccc(-c2ccc(-c3ccc([14C](=O)N[C@H]4C[C@@H](O)[C@@H](O)NC(=O)[C@@H]5[C@@H](O)[C@@H](C)CN5C(=O)[C@H]([C@H](C)O)NC(=O)[C@H]([C@H](O)[C@@H](O)c5ccc(O)cc5)NC(=O)[C@@H]5C[C@@H](O)CN5C(=O)[C@H]([C@H](C)O)NC4=O)cc3)cc2)cc1 [[14C]-ANIDULAFUNGIN]
CL [1]: 0.356 L/h | CL [2]: 0.356 L/h | Drug uptake [3]: 33.9% | t1/2 [4]: 52.9 h | Drug uptake [5]: 40.4% | Vdss [6]: 1.056 L/kg | MRT [7]: 174 h | Drug uptake [8]: 17.1% | Drug uptake [9]: 0.56% | Vdss [10]: 57.6 L | Drug uptake [11]: 77.1% | Cmax [12]: 3020 ng/mL | Tmax [13]: 0.25 h | Drug uptake [14]: 29.5% | Vdss [15]: 61.6 L | Tmax [16]: 1.75 h | t1/2 [17]: 52.1 h | Cmax [18]: 11.5 ugequiv/ml | Tmax [19]: 1.78 h | Drug uptake [20]: 23.1% | t1/2 [21]: 139 h | Cmax [22]: 6.84 ugequiv/ml | Vdss [23]: 0.696 L/kg | Tmax [24]: 0.25 h | Cmax [25]: 3380 ng/mL | t1/2 [26]: 119 h | Drug uptake [27]: 10% | MRT [28]: 162 h

— ChEMBL document CHEMBL1629624, “In vitro and in vivo studies to characterize the clearance mechanism and potential cytochrome P450 interactions of anidulafungin” (Antimicrob Agents Chemother, 2009)
